Measured values: ChEMBL document CHEMBL4024790 (J Med Chem, 2018)
Calls of active or inactive are those of the source. The calls are words filed in the database; no cut-off is given here.

Assays:
[1] = Cmax in Wistar Han rat at 5 mg/kg, po administered via gavage by LC-MS/MS analysis; type: ADME, organism-based; set-up: dose 5 mg/kg, route oral; conditions: in vivo
Cytochrome P450 2B6 = molecular target: T1, Cytochrome P450 2B6 (Homo sapiens, UniProt P20813); assay: Inhibition of recombinant human CYP2B6; type: ADME; conditions: recombinant enzyme
T1 sequence (P20813 whole entry): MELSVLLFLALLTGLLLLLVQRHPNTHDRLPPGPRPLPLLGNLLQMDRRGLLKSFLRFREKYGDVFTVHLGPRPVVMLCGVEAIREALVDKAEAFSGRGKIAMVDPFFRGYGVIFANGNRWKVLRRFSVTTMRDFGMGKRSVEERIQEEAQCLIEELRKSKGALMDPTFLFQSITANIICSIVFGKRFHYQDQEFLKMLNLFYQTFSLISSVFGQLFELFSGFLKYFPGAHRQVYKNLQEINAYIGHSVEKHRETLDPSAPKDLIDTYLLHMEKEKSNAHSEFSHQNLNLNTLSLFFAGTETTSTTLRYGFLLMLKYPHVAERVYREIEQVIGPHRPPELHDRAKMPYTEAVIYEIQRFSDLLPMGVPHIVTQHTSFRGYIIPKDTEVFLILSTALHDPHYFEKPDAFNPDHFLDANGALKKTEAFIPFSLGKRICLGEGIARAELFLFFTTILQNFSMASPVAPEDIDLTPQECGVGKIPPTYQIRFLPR

[2] = AUC (0 to infinity) in Wistar Han rat at 1 mg/kg, iv by LC-MS/MS analysis; type: ADME, organism-based; set-up: dose 1 mg/kg, time infinity, route intravenous; conditions: in vivo
Outline: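 Male Wistar-Han rats received a single IV dose as a solution in 20% (w/v) sulfobutylether-β-cyclodextrin with hydrochloric acid. Blood was drawn by carotid artery cannula into K2EDTA at set times from 2 min to 24 h. Plasma was acetonitrile-precipitated with internal standard and run by positive-ESI LC-MS/MS against standards of 0.61–625 ng/mL. AUC was extrapolated from time 0 to infinity.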

[3] = Oral bioavailability in Wistar Han rat at 5 mg/kg administered via gavage by LC-MS/MS analysis; type: ADME, organism-based; conditions: in vivo
Rattus norvegicus [4] = assay: Reversal of MK-801-induced disruption of low frequency cortical delta oscillation in Sprague-Dawley rat brain at 0.03 mg/kg, iv in early time point measured up to 55 mins by electrophysiology method; type: functional, organism-based
[5] = Terminal half life in Wistar Han rat at 1 mg/kg, iv by LC-MS/MS analysis; type: ADME, organism-based; conditions: in vivo, read-out: beta t1/2 (converted)
Outline: (§1)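 Single iv dose to male Wistar-Han rats (1 mg/kg) or dogs (0.3 mg/kg), given as a solution in 20% (w/v) SBECD with HCl. Dose volume 1 mL/kg in rats and 0.4 mL/kg in dogs. Blood taken by carotid artery cannula from 2 min to 24 h into K2EDTA (rat) or K3EDTA (dog) tubes. Plasma analysed by LC-MS/MS with positive electrospray after acetonitrile precipitation with internal standard.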

[6] = Passive permeability in RRCK cells; type: ADME, cell-based, Canis lupus familiaris, MDCKII-LE; conditions: dog, MDCK; read-out: permeability
Rattus norvegicus [7] = species on record: Rattus norvegicus; assay: Toxicity in rat assessed as effect on skeletal muscle up to 1 month by microscopic method; conditions: in vivo
[8] = Ratio of unbound brain concentration to unbound plasma concentration in po dosed Cynomolgus monkey; type: ADME, organism-based, Macaca fascicularis; conditions: brain and plasma, read-out: K(p,uu,brain)
Plasma = assay: Drug uptake in rat plasma at 5 to 250 mg/kg/day, po up to 15 days by microscopic method; type: ADME, organism-based; conditions: in vivo, 360 h
Outline: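 Exploratory rat toxicity study, oral dosing at 5, 50 and 250 mg/kg/day for up to 15 days, with microscopic examination of heart and vasculature and measurement of plasma and brain exposure.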

Rattus norvegicus [9] = assay: Reversal of MK-801-induced disruption of low frequency cortical delta oscillation in Sprague-Dawley rat brain at 0.1 mg/kg, iv up to 55 mins by electrophysiology method; type: functional, organism-based
Liver = assay: Drug metabolism in dog liver microsomes assessed as 1-(7-methyl-5-(1-methyl-5-(5-(trifluoromethyl)pyridin-2-yl)-1H-pyrazol-4-yl)imidazo[1,5-f][1,2,4]triazin-4-yl)azetidin-3-ol formation at 1 to 50 uM after 1 hr by LC-MS/MS analysis; type: ADME, Canis lupus familiaris, microsome
Outline: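 Rat, dog or human liver microsomes or hepatocytes (P450 0.35–0.5 µM final) incubated with compound at 1, 10 or 50 µM in 100 mM phosphate buffer with 1 mM NADP regenerating system, 37°C for 1 h; quenched with 4 volumes acetonitrile, centrifuged, supernatant evaporated, reconstituted in 5% aqueous acetonitrile and analysed by reversed-phase LC.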

[10] = molecular target: T2, cGMP-dependent 3',5'-cyclic phosphodiesterase (Rattus norvegicus, UniProt Q01062); assay: Displacement of radiolabeled 4-(azetidin-1-yl)-3-[5-[4-(trifluoromethyl)phenyl]-1H-pyrazol-4-yl]-1-(tritritiomethyl)pyrazolo[3,4-d]pyrimidine from PDE2A in rat striatal membranes after 30 mins by liquid scintillation counting method; type: cell membranes, Striatum, Membrane
T2 sequence (Q01062 whole entry): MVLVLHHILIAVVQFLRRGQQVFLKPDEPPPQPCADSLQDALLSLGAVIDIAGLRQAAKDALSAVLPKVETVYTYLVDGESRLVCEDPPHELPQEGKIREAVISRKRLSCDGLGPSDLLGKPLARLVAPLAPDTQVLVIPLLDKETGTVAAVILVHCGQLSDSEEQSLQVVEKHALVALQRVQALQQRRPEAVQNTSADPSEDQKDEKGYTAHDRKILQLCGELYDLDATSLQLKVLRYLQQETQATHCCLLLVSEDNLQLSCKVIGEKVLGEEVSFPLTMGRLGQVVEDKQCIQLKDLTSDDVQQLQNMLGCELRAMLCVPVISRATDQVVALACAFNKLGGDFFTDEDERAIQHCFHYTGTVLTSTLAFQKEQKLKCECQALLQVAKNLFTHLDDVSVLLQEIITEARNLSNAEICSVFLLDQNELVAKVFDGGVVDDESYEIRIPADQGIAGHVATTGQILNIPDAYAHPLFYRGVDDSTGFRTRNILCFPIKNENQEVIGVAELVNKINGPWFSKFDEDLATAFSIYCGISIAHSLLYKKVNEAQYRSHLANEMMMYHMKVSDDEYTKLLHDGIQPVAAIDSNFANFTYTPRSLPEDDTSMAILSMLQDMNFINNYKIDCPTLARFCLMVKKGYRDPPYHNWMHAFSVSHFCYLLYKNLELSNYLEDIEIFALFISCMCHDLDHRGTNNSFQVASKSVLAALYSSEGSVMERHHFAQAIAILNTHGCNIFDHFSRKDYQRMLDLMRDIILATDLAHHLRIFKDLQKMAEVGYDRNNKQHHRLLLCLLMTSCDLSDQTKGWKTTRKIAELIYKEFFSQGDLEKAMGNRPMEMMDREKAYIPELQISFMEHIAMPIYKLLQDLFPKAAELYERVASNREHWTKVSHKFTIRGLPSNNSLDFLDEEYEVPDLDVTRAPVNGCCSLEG

[11] = Terminal half life in beagle dog at 0.3 mg/kg, iv by LC-MS/MS analysis; type: ADME, organism-based, Canis lupus familiaris; conditions: in vivo, read-out: beta t1/2 (converted); outline: as §1
Rattus norvegicus [12] = assay: Reversal of ketamine-induced working memory deficit in Long Evans rat at 0.032 to 0.32 mg/kg, sc by radial arm maze assay
[13] = Apparent intrinsic clearance in human liver microsomes; type: ADME, microsome; conditions: read-out: CLH(app)

Cmax [1]: 363 ng/mL
inhibition (INH) (Cytochrome P450 2B6): Not Active
AUC(0-inf) [2]: 141 ng·h/mL
bioavailability [3]: 44%
half-life [5]: 1.1 h
Papp [6]: 26 ×10⁻⁶ cm/s
Kp uu [8]: 0.6
Drug uptake (Plasma): Active
Drug metabolism (Liver): Metabolite_Detected
Ki [10]: 4.2 nM
half-life [11]: 5 h
CLint scaled [13]: 52 mL/min/kg
Structure (SMILES): Cc1nc(-c2cnn(C)c2-c2ccc(C(F)(F)F)cn2)c2c(N3CCC3)ncnn12 [PF-05180999]
Activity (Rattus norvegicus [4]): Active
Activity (Rattus norvegicus [7]): Toxic
Activity (Rattus norvegicus [9]): Active
Activity (Rattus norvegicus [12]): Active
